How the values were obtained:
Homo sapiens [1] = organism: Homo sapiens; assay: Compound was tested for the inhibition of LTB4 production in human whole blood (HWB); format: functional
Summary of the method: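 LTB4 generation measured in human whole blood. IC50 values are the mean of at least two independent titrations, though some values come from a single titration. Where more than two IC50 values were determined, the 95% confidence limits were within 90% of the mean.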

Homo sapiens [2] = organism: Homo sapiens; assay: Test inhibition of LTB4 production in human peripheral blood polymorphonuclear leukocytes (HPMN); format: functional
Summary of the method: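 LTB4 generation measured in human peripheral blood polymorphonuclear leukocytes. IC50 values are the mean of at least two independent determinations, though some values come from a single titration.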

[3] = biological target: T1, Polyunsaturated fatty acid 5-lipoxygenase (Homo sapiens, UniProt P09917); assay: Potency to inhibit oxidation of arachidonic acid by recombinant human 5-lipoxygenase
T1 sequence (P09917 whole entry): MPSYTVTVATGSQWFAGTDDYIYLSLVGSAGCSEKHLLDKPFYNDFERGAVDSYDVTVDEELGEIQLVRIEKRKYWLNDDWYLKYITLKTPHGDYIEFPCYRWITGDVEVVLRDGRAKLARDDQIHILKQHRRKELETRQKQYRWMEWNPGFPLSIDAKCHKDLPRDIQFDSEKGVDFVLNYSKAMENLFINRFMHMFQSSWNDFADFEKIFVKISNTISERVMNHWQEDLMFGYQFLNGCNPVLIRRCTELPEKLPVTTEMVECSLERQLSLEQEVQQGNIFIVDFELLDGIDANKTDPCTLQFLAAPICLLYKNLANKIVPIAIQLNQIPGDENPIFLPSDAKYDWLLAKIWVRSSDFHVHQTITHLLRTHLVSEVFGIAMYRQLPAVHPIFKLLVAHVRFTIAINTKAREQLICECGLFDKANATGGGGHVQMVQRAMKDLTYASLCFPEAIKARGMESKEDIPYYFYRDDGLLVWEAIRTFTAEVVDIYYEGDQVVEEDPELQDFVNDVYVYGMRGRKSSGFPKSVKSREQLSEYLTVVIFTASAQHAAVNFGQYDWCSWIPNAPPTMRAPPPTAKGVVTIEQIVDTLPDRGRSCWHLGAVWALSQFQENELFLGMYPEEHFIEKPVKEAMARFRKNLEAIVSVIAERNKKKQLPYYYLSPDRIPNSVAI

Row | SMILES | IC50 (Homo sapiens [1]; Homo sapiens, Blood) [nM] | IC50 (Homo sapiens [2]; Homo sapiens) [nM] | IC50 [3] [nM] | IC50 (Homo sapiens [2]) [nM] | IC50 (Homo sapiens [1]) [nM]
1 | O=C1OCc2c1cc1cc(OCc3cccc(C4(O)CCOCC4)c3)ccc1c2-c1ccccc1 | 140 | 2 | – | – | –
2 | OC1(c2cccc(COc3ccc4c(-c5ccoc5)cc(-c5nc6ccccc6s5)cc4c3)c2)CCOCC1 | – | > 62 | > 6000 | – | –
3 | O=C1OCc2c1cc1cc(OCc3cccc(C4(O)CCOCC4)c3)ccc1c2-c1ccco1 | 450 | 5 | 280 | – | –
4 | O=C1OCc2c1cc1cc(OCc3cccc(C4(O)CC5COC(C4)O5)c3)ccc1c2-c1ccccc1 (configuration not stated) | 540 | 6 | 240 | – | –
5 | O=C1OCc2c1cc1cc(OCc3cccc(C4(O)CCOCC4)c3)ccc1c2-c1ccccc1F | 1800 | 18 | 360 | – | –
6 | Cn1nnnc1-c1cc(-c2ccccc2)c2ccc(OCc3cccc(C4(O)CCOCC4)c3)cc2c1 | > 10000 | > 67 | 3000 | – | –
7 | CC(c1cc2ccccc2s1)N(O)C(N)=O (configuration not stated) [ZILEUTON] | 2000 | – | – | – | –
8 | O=C1OCc2c1cc1cc(OCc3cccc(C4(O)CCOCC4)c3)ccc1c2-c1cccnc1 | 1200 | 25 | 720 | – | –
9 | COCc1cc(-c2ccccc2)c2ccc(OCc3cccc(C4(O)CCOCC4)c3)cc2c1 | 200 | 4 | 160 | – | –
10 | CC1(C)COC(c2cc(-c3ccoc3)c3ccc(OCc4cccc(C5(O)CCOCC5)c4)cc3c2)=N1 | 2900 | 17 | 190 | – | –
11 | CC1CC(O)(c2cccc(COc3ccc4c(-c5ccccc5)c5c(cc4c3)C(=O)OC5)c2)CC(C)O1 (configuration not stated) | 900 | 3 | 180 | – | –
12 | COc1ccc(-c2c3c(cc4cc(OCc5cccc(C6(O)CCOCC6)c5)ccc24)C(=O)OC3)cc1 | – | 89 | 6000 | – | –
13 | O=C1OCc2c1cc1cc(OCc3cccc(C4(O)CCOCC4)c3)ccc1c2-c1ccoc1 | 100 | 2 | 26 | – | –
14 | O=C1CC(O)(c2cccc(COc3ccc4c(-c5ccccc5)c5c(cc4c3)C(=O)OC5)c2)CCO1 (configuration not stated) | > 3000 | 35 | 390 | – | –
15 | OCc1cc(-c2ccccc2)c2ccc(OCc3cccc(C4(O)CCOCC4)c3)cc2c1 | – | 9 | 260 | – | –
16 | COC(=O)c1cc(Cc2ccccc2)c2ccc(OCc3cccc(C4(O)CCOCC4)c3)cc2c1 | – | > 70 | > 6000 | – | –
17 | O=C1OC(O)c2c1cc1cc(OCc3cccc(C4(O)CCOCC4)c3)ccc1c2-c1ccccc1 (configuration not stated) | > 3000 | > 700 | > 6000 | – | –
18 | OC1(c2cccc(COc3ccc4c(-c5ccoc5)cc(C5=NCCO5)cc4c3)c2)CCOCC1 | 50 | 3 | 70 | – | –
19 | CC(=O)c1cc(-c2ccccc2)c2ccc(OCc3cccc(C4(O)CCOCC4)c3)cc2c1 | 90 | 2 | 130 | – | –
20 | CC(O)c1cc(-c2ccccc2)c2ccc(OCc3cccc(C4(O)CCOCC4)c3)cc2c1 (configuration not stated) | 675 | 28 | 520 | – | –
21 | O=C1OCc2c1cc1cc(OCc3cccc(C4(O)CCOC(O)C4)c3)ccc1c2-c1ccccc1 (configuration not stated) | 1600 | 15 | 810 | – | –
22 | CC1(C)OC(=O)c2cc3cc(OCc4cccc(C5(O)CCOCC5)c4)ccc3c(-c3ccccc3)c21 | > 3000 | 80 | > 6000 | – | –
23 | O=C(c1cc(-c2ccoc2)c2ccc(OCc3cccc(C4(O)CCOCC4)c3)cc2c1)c1nccs1 | 130 | 2 | 50 | – | –
24 | O=C(c1cccnc1)c1cc(-c2ccoc2)c2ccc(OCc3cccc(C4(O)CCOCC4)c3)cc2c1 | 370 | 7 | 120 | – | –
25 | OC1(c2cccc(COc3ccc4c(-c5ccoc5)cc(C5=NCCS5)cc4c3)c2)CCOCC1 | 75 | 2 | 50 | – | –
26 | Cn1nnc(-c2cc(-c3ccoc3)c3ccc(OCc4cccc(C5(O)CCOCC5)c4)cc3c2)n1 | 80 | 2 | 80 | – | –

Row | SMILES | IC50 (Homo sapiens [1]; Homo sapiens, Blood) [nM] | IC50 (Homo sapiens [2]; Homo sapiens) [nM] | IC50 [3] [nM] | IC50 (Homo sapiens [2]) [nM] | IC50 (Homo sapiens [1]) [nM]
27 | COC(C)c1cc(-c2ccccc2)c2ccc(OCc3cccc(C4(O)CCOCC4)c3)cc2c1 (configuration not stated) | > 1000 | 41 | 1200 | – | –
28 | Cn1nnc(-c2cc(-c3ccccc3)c3ccc(OCc4cccc(C5(O)CCOCC5)c4)cc3c2)n1 | 310 | 4 | 120 | – | –
29 | O=C1OCc2c1cc1cc(OCc3cccc(C4(O)CC5COC(C4)O5)c3)ccc1c2-c1ccoc1 (stereo in doubt; 3u) | – | – | 140 | 7 | –
30 | O=C1OCc2c1cc1cc(OCc3cccc(C4(O)CCOCC4)c3)ccc1c2-c1ccc(Cl)cc1 | > 3000 | 26 | 5500 | – | –
31 | O=C1OCc2c1cc1cc(OCc3cccc(C4(O)CC5C=CC(C4)O5)c3)ccc1c2-c1ccccc1 (configuration not stated) | > 3000 | 27 | 400 | – | –
32 | CCc1cc(-c2ccccc2)c2ccc(OCc3cccc(C4(O)CCOCC4)c3)cc2c1 | > 1000 | 10 | 760 | – | –
33 | O=C1OCc2c1cc1cc(OCc3cccc(C4(O)CCOCC4)c3)ccc1c2-c1ccccc1Cl | 1100 | 11 | 380 | – | –
34 | CCCCc1cc(C(=O)OC)cc2cc(OCc3cccc(C4(O)CCOCC4)c3)ccc12 | – | 15 | 2200 | – | –
35 | O=C1OCc2c1cc1cc(OCc3cccc(C4(O)CC5CCC(C4)O5)c3)ccc1c2-c1ccccc1 (configuration not stated) | 1000 | 8 | 320 | – | –
36 | N#Cc1cc(-c2ccoc2)c2ccc(OCc3cccc(C4(O)CCOCC4)c3)cc2c1 | 10 | 2 | 30 | – | –
37 | N#Cc1cc(-c2ccoc2)c2ccc(OCc3cccc(C4(O)CC5COC(C4)O5)c3)cc2c1 (configuration not stated) | 150 | 3 | 190 | – | –
38 | OC1(c2cccc(COc3ccc4c(-c5ccccc5)cc(-c5nn[nH]n5)cc4c3)c2)CCOCC1 | > 3000 | > 700 | > 6000 | – | –
39 | COC1CC(O)(c2cccc(COc3ccc4c(-c5ccccc5)c5c(cc4c3)C(=O)OC5)c2)CCO1 (configuration not stated) | 120 | 2 | 23 | – | –
40 | OC1(c2cccc(COc3ccc4c(-c5ccoc5)cc(Cc5nccs5)cc4c3)c2)CCOCC1 | 660 | 1 | 140 | – | –
41 | CC1OC(=O)c2cc3cc(OCc4cccc(C5(O)CCOCC5)c4)ccc3c(-c3ccccc3)c21 (configuration not stated) | > 3000 | 150 | 1300 | – | –
42 | O=C(c1ccccc1)c1cc(-c2ccoc2)c2ccc(OCc3cccc(C4(O)CCOCC4)c3)cc2c1 | 200 | 1 | 70 | – | –
43 | COc1cccc(-c2c3c(cc4cc(OCc5cccc(C6(O)CCOCC6)c5)ccc24)C(=O)OC3)c1 | 260 | 4 | 80 | – | –
44 | O=C1OCc2c1cc1cc(OCc3cccc(C4(O)CC5COC(C4)O5)c3)ccc1c2-c1ccoc1 (stereo in doubt; 3v) | – | – | 340 | 21 | 2100
45 | N#Cc1cc(-c2ccccc2)c2ccc(OCc3cccc(C4(O)CCOCC4)c3)cc2c1 | 100 | 3 | 120 | – | –
46 | O=C1OCc2c1cc1cc(OCc3cccc(C4(O)CCOCC4)c3)ccc1c2-c1ccc(F)cc1 | 410 | 3 | 140 | – | –
47 | CC(C)(O)c1cc(-c2ccccc2)c2ccc(OCc3cccc(C4(O)CCOCC4)c3)cc2c1 | – | 59 | – | – | –
48 | O=C(O)c1cc(-c2ccccc2)c2ccc(OCc3cccc(C4(O)CCOCC4)c3)cc2c1 | – | 190 | – | – | –
49 | OC1(c2cccc(COc3ccc4c(-c5ccccc5)cc(Cn5ccnc5)cc4c3)c2)CCOCC1 | – | 40 | 640 | – | –
50 | O=C1OCc2c1cc1cc(OCc3cccc(C4(O)CCOCC4)c3)ccc1c2-c1ccsc1 | 50 | 2 | 27 | – | –
51 | COC(=O)c1cc(-c2ccccc2)c2ccc(OCc3cccc(C4(O)CCOCC4)c3)cc2c1 | 100 | 3 | 70 | – | –
52 | COC1(c2cc(F)cc(OCc3ccc4c(ccc(=O)n4C)c3)c2)CCOCC1 [ZD-2138] | 80 | 10 | 330 | – | –

Reference: ChEMBL document CHEMBL1129067, “Dioxabicyclooctanyl naphthalenenitriles as nonredox 5-lipoxygenase inhibitors: structure-activity relationship study directed toward the improvement of metabolic stability” (J Med Chem, 1996)
